Data on seven compounds can be found in ChEMBL document CHEMBL1148082, “Cucurbitacins, cell adhesion inhibitors from Conobea scoparioides” (J Nat Prod, 1994).

Broadly, the inhibition is how much of the control response was suppressed.

The test system of assay [1] is JY. The assay is described as follows: Cytotoxicity against human JY cells assessed as inhibition of thymidine uptake at 0.3 uM by scintillation counting. Format: functional. The gist of the method:
(§1)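 PKH26-stained JY cells were held at 37° with compound (0.3, 1.0, 3.3 or 50 μM) for 24 h and pulsed with tritiated thymidine during the last 5 h. Uptake was counted by scintillation and expressed as % inhibition.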

The subject of assay [2] is JY. Put plainly: Cytotoxicity against human JY cells assessed as inhibition of thymidine uptake at 1 uM by scintillation counting. Format: functional. The method in brief: as §1
The subject of assay [3] is JY. Put plainly: Cytotoxicity against human JY cells assessed as inhibition of thymidine uptake at 3.3 uM by scintillation counting. It is filed as functional. The gist of the method: as §1
Assay [4] is filed under the species Homo sapiens. Put plainly: Inhibition of actin polymerization in fMLP-stimulated human neutrophils assessed as positive fluorescence signal at 1 uM. The gist of the method:
(§2)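 Human peripheral blood neutrophils were preincubated with compound for 45 min at 37° in PBS with Ca²⁺/Mg²⁺ and 10% fetal calf serum. They were then stimulated with fMLP (1 × 10⁻⁸ M final) for 1 min at 37°. Cells were fixed and permeabilized for at least 30 min at room temperature in 3% paraformaldehyde with lysophosphatidylcholine (12.5 µg/ml), pH 7.6. They were then stained with NBD-phalloidin for 15 min at 37° and analysed by flow cytometry (ex 488, em 530 nm). The value is the percent of cells with fluorescence above background.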

For assay [5], the species on record is Homo sapiens. The assay is described as follows: Inhibition of actin polymerization in fMLP-stimulated human neutrophils assessed as positive fluorescence signal at 3.3 uM. The gist of the method: as §2
For assay [6], the species on record is Homo sapiens. The assay is described as follows: Inhibition of actin polymerization in fMLP-stimulated human neutrophils assessed as positive fluorescence signal at 0.33 uM. The method in brief:
as §2

Assay [7] deals with JY. Put plainly: Cytotoxicity against human JY cells assessed as inhibition of thymidine uptake at 50 uM by scintillation counting. Format: functional. The method in brief:
as §1

The species entered for assay [8] is Homo sapiens. The assay is described as follows: Inhibition of actin polymerization in fMLP-stimulated human neutrophils assessed as positive fluorescence signal at 10 uM. The gist of the method:
as §2

Assay [9] concerns JY. The assay is described as follows: Cytotoxicity against human JY cells assessed as inhibition of thymidine uptake up to 5 hrs. It is filed as functional, cell-based. The gist of the method: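 Proliferation assay in PKH26-stained JY cells exposed to test compounds at 37° for 5 h, with a tritiated thymidine pulse over the final 5 h. Thymidine uptake was quantitated by scintillation counting.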

For assay [10], the system named is JY. Put plainly: Cytotoxicity against human JY cells after 48 hrs by MTT assay. It is filed as functional, cell-based. The method in brief: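 PKH26-stained JY cells incubated at 37° with test compounds for 48 h. MTT added for the last 4 h. Cells and formazan crystals were solubilized, and colour was read on an ELISA plate reader.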
On the technique in general: Tetrazolium assays rely on reduction of a dye to a coloured formazan, in cell work by metabolically active cells.

For assay [11], the system named is JY. The assay is described as follows: Cytotoxicity against human JY cells up to 45 mins. Format: functional, cell-based. The method in brief:
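Washout format: stained JY cells were treated with compounds for 45 min, matching the adhesion assay length, then washed extensively. Cells were then either incubated 24 h with a tritiated thymidine pulse in the last 5 h and scintillation counting, or run in the 48-h MTT assay.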

Assay [12] relates to JY. Put plainly: Effect on cell activation in human JY cells assessed as inhibition of Ca2+ flux. Format: functional, cell-based. For orientation: Calcium assays in cells follow changes in intracellular calcium, usually with a dye or a luminescent sensor.
Assay [13] deals with Protein kinase C (PKC) (Homo sapiens) (UniProt O94806+P41743+P17252+P05129+Q05655+P05771+Q05513+Q02156+P24723+Q15139+Q04759). The assay is described as follows: Inhibition of PKC in human JY cells. It is filed as cell-based.

Calls of active or inactive are those of the source. No cut-off for these calls is given here.

With `CC(=O)OC(C)(C)/C=C/C(=O)[C@](C)(O)[C@H]1[C@H](O)C[C@@]2(C)[C@@H]3CC=C4[C@H](C[C@H](O)C(=O)C4(C)C)[C@]3(C)C(=O)C[C@]12C` [CUCURBITACIN B], the inhibition at 0.3 µM in the assay on JY [1] came out at 39%. In the assay on JY [2], the inhibition at 1 µM was 63%. The inhibition at 3.3 µM with JY [3] is 71%. Moreover, the inhibition stood at 19.5% in the assay filed under Homo sapiens [4], 9.6% in the assay listed under Homo sapiens [5] and 29.8% in the assay listed under Homo sapiens [6].

For `CC(C)(O)CCC(=O)[C@@](C)(O)C1[C@H](O)C[C@@]2(C)[C@@H]3CC=C4C(C=C(O)C(=O)C4(C)C)[C@]3(C)C(=O)C[C@]12C` (stereo partly specified) [CUCURBITACIN L], in the assay on JY [7], the inhibition at 50 µM was found to be 69%. Further, the inhibition in the assay filed under Homo sapiens [4] was 79.2%; in the assay listed under Homo sapiens [5], 77.7%; in the assay listed under Homo sapiens [6], 86.2%.

Turning to `CC(C)(O)/C=C/C(=O)[C@](C)(O)[C@H]1[C@H](O)C[C@@]2(C)[C@@H]3CC=C4[C@@H](C[C@H](O)C(=O)C4(C)C)[C@]3(C)C(=O)C[C@]12C` [CUCURBITACIN D], the inhibition at 0.3 µM with JY [1] is 12%. The inhibition at 1 µM with JY [2] stood at 45%. For the same compound, in the assay with JY [3], the inhibition at 3.3 µM came to 58%. Also, the inhibition was found to be 64.6% in the assay listed under Homo sapiens [4], 24.3% in the assay filed under Homo sapiens [5] and 75.2% in the assay filed under Homo sapiens [6].

Consider `C=C1[C@@H](C)[C@H]2[C@H](Cc3ccccc3)NC(=O)[C@]23OC(=O)/C=C/[C@H](O)CCC[C@@H](C)C/C=C/[C@H]3[C@@H]1O`, for which the inhibition in the assay filed under Homo sapiens [8] was determined as 4.2%; in the assay filed under Homo sapiens [4] it was 45.5%.

Consider `CC(=O)OC(C)(C)/C=C/C(=O)[C@](C)(O)[C@H]1[C@H](O)C[C@@]2(C)[C@@H]3CC=C4[C@@H](C=C(O)C(=O)C4(C)C)[C@]3(C)C(=O)C[C@]12C` [CUCURBITACIN E], for which the inhibition at 0.3 µM in the assay with JY [1] was 19%. Besides, the inhibition at 1 µM in the assay on JY [2] was 60%. In the assay with JY [3], the inhibition at 3.3 µM came out at 68%. Further, the outcome (with JY [9]; in the assay with JY [12]; in assay [13]) was inactive. For the same compound, the outcome in the assay with JY [10] was Active. Also, the Activity result in the assay on JY [11] was “Toxic”. Further, the inhibition in the assay listed under Homo sapiens [4] turned out to be 24.7%; in the assay listed under Homo sapiens [5] it was 3.8%; in the assay filed under Homo sapiens [6], 21.5%.

As for `CC(C)(O)CCC(=O)[C@](C)(O)[C@H]1[C@H](O)C[C@@]2(C)[C@@H]3CC=C4[C@@H](C[C@H](O)C(=O)C4(C)C)[C@]3(C)C(=O)C[C@]12C` [CUCURBITACIN R], in the assay on JY [1], the inhibition at 0.3 µM worked out at 20%. For the same compound, in the assay on JY [2], the inhibition at 1 µM came to 22%. Besides, the inhibition at 3.3 µM with JY [3] stood at 7%. Also, the inhibition at 50 µM in the assay on JY [7] is 74%. Besides, the inhibition came to 82.8% in the assay filed under Homo sapiens [4], 86% in the assay filed under Homo sapiens [5] and 79.2% in the assay filed under Homo sapiens [6]. Besides, the result (in the assay with JY [12]; in [13]) was inactive.

For `CC(C)(O)/C=C/C(=O)[C@](C)(O)[C@H]1[C@H](O)C[C@@]2(C)[C@@H]3CC=C4[C@@H](C=C(O)C(=O)C4(C)C)[C@]3(C)C(=O)C[C@]12C` [CUCURBITACIN I], the inhibition at 0.3 µM in the assay on JY [1] was 34%. In addition, in the assay on JY [2], the inhibition at 1 µM was found to be 63%. The inhibition at 3.3 µM with JY [3] worked out at 58%. Moreover, the inhibition came out at 15.3% in the assay listed under Homo sapiens [4], 20.5% in the assay filed under Homo sapiens [5] and 60.5% in the assay listed under Homo sapiens [6]. Moreover, the result (in the assay on JY [12]; in [13]) was inactive.
